Laboratory results: ChEMBL document CHEMBL5712912, “Abnormal overexpression of G9a in melanoma cells promotes cancer progression via upregulation of the Notch1 signaling pathway” (Aging (Albany NY), 2020)
The source made the active and inactive calls. The rule behind the calls is not given here.

Experiments:
A-375 [1] = test: Induction of apoptosis in human A-375 cells overexpressing […] assessed as necrotic cells by Annexin V-FITC/PI staining based flow cytometry (Rvb-1.34%); format: functional; conditions: dose 2 µM
A-375 [2] = test: Induction of apoptosis in human A-375 cells overexpressing […] assessed as late apoptotic cells by Annexin V-FITC/PI staining based flow cytometry (Rvb-3.10%); format: functional; conditions: dose 2 µM
A-375 [3] = test: Induction of apoptosis in human A-375 cells overexpressing […] assessed as live cells by Annexin V-FITC/PI staining based flow cytometry (Rvb-95.1%); format: functional; conditions: dose 2 µM
A-375 [4] = test: Induction of apoptosis in human A-375 cells overexpressing […] assessed as early apoptotic cells by Annexin V-FITC/PI staining based flow cytometry (Rvb-0.43%); format: functional; conditions: dose 2 µM
A-375 [5] = test: Induction of apoptosis in human A-375 cells assessed as increase in cleaved Caspase-3 expression at 2 uM by Western blot analysis; format: functional, cell-based
A-375 [6] = test: Induction of apoptosis in human A-375 cells assessed as reduction in Bcl-2 expression at 2 uM by Western blot analysis; format: functional, cell-based
A-375 [7] = test: Induction of apoptosis in human A-375 cells overexpressing NICD assessed as increase in cleaved Caspase-3 expression at 2 uM by Western blot analysis; format: functional, cell-based
A-375 [8] = test: Induction of apoptosis in human A-375 cells overexpressing NICD assessed as reduction in Bcl-2 expression at 2 uM by Western blot analysis; format: functional, cell-based
A-375 [9] = test: Antitumor activity against human A-375 cells xenografted in nude mouse assessed as tumor growth inhibition at 5 mg/kg, ip administered every other day for 10 days measured post-last dose by caliper method; format: functional, organism-based; conditions: time 10.0 day
Summary of the method: (§1)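 Male nude mice, 6 weeks old, were given A375 cells (2X 106) subcutaneously. After one week, animals with palpable xenografts were randomised into two groups: DMSO vehicle, or compound at 5 mg/kg i.p. every other day for 10 days. Tumour volume was measured, and body weight was monitored.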

[10] = Toxicity in human A-375 cells xenografted nude mouse assessed as change in body weight at 5 mg/kg, ip administered every other day for 10 days and measured during compound dosing; format: organism-based; conditions: in vivo, 240 h, time 10 day; summary of the method: as §1
[11] = molecular target: T1, Histone-lysine N-methyltransferase EHMT2 (Homo sapiens) (UniProt Q96KQ7); test: Inhibition of G9a in human A-375 cells assessed as reduction in AKT phosphorylation at 2 uM by Western blot analysis; format: cell-based
T1 sequence (whole entry): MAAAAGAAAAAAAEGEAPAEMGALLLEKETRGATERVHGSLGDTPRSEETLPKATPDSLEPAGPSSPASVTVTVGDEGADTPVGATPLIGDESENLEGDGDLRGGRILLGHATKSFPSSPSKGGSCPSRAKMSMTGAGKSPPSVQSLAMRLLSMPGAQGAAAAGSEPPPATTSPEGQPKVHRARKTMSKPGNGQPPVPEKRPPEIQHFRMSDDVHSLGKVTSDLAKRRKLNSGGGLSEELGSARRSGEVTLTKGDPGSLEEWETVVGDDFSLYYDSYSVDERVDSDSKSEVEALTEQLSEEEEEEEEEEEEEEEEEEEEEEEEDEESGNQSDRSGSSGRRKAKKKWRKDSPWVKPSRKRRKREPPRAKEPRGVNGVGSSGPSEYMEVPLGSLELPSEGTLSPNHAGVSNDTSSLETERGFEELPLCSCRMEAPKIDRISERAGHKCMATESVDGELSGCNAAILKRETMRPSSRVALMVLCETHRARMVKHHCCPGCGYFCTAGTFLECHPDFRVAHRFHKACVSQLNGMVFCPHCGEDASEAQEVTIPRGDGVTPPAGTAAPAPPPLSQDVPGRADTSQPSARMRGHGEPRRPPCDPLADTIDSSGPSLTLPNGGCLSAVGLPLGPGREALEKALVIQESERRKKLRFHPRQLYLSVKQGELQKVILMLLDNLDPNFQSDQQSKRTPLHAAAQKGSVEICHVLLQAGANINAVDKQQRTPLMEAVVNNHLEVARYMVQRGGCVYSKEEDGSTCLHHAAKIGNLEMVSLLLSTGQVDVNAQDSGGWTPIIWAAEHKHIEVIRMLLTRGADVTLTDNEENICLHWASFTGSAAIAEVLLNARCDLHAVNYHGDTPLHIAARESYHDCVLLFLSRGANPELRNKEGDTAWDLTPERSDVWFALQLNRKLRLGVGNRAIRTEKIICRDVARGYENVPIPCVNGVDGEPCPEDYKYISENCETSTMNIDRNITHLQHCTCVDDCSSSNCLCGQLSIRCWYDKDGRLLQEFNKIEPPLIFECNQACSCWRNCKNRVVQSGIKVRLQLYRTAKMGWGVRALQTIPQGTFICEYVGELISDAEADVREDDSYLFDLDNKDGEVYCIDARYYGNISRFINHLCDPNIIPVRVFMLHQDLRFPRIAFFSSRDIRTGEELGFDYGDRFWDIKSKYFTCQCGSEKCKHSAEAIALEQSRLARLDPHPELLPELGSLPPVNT

[12] = molecular target: T1, Histone-lysine N-methyltransferase EHMT2 (Homo sapiens); test: Inhibition of G9a in human M14 cells assessed as reduction in AKT phosphorylation at 2 uM by Western blot analysis; format: cell-based
[13] = molecular target: T1, Histone-lysine N-methyltransferase EHMT2 (Homo sapiens); test: Inhibition of G9a in human A-375 cells overexpressing NICD assessed as reduction in AKT phosphorylation at 2 uM by Western blot analysis; format: cell-based
[14] = molecular target: T1, Histone-lysine N-methyltransferase EHMT2 (Homo sapiens); test: Inhibition of G9a in human M14 cells overexpressing NICD assessed as reduction in AKT phosphorylation at 2 uM by Western blot analysis; format: cell-based
M14 [15] = test: Induction of apoptosis in human M14 cells assessed as increase in cleaved Caspase-3 expression at 2 uM by Western blot analysis; format: functional, cell-based
M14 [16] = test: Induction of apoptosis in human M14 cells assessed as reduction in Bcl-2 expression at 2 uM by Western blot analysis; format: functional, cell-based
M14 [17] = test: Induction of apoptosis in human M14 cells overexpressing NICD assessed as increase in cleaved Caspase-3 expression at 2 uM by Western blot analysis; format: functional, cell-based
M14 [18] = test: Induction of apoptosis in human M14 cells overexpressing NICD assessed as reduction in Bcl-2 expression at 2 uM by Western blot analysis; format: functional, cell-based
M14 [19] = test: Induction of apoptosis in human M14 cells assessed as necrotic cells at 2 uM by Annexin V-FITC/PI staining based flow cytometry (reference value: 1.34%); format: functional
M14 [20] = test: Induction of apoptosis in human M14 cells assessed as late apoptotic cells at 2 uM by Annexin V-FITC/PI staining based flow cytometry (reference value: 3.10%); format: functional
M14 [21] = test: Induction of apoptosis in human M14 cells assessed as live cells at 2 uM by Annexin V-FITC/PI staining based flow cytometry (reference value: 95.1%); format: functional
M14 [22] = test: Induction of apoptosis in human M14 cells assessed as early apoptotic cells at 2 uM by Annexin V-FITC/PI staining based flow cytometry (reference value: 0.43%); format: functional
M14 [23] = test: Induction of apoptosis in human M14 cells overexpressing NCID assessed as necrotic cells by Annexin V-FITC/PI staining based flow cytometry (Rvb-1.34%); format: functional; conditions: dose 2 µM
M14 [24] = test: Induction of apoptosis in human M14 cells overexpressing NCID assessed as late apoptotic cells by Annexin V-FITC/PI staining based flow cytometry (Rvb-3.10%); format: functional; conditions: dose 2 µM
M14 [25] = test: Induction of apoptosis in human M14 cells overexpressing NCID assessed as live cells by Annexin V-FITC/PI staining based flow cytometry (Rvb-95.1%); format: functional; conditions: dose 2 µM
M14 [26] = test: Induction of apoptosis in human M14 cells overexpressing NCID assessed as early apoptotic cells by Annexin V-FITC/PI staining based flow cytometry (Rvb-0.43%); format: functional; conditions: dose 2 µM

COc1cc2c(NC3CCN(C(C)C)CC3)nc(N3CCC(F)(F)CC3)nc2cc1OCCCN1CCCC1
Activity (A-375 [1]): 0.76% | Activity (A-375 [2]): 3.59% | Activity (A-375 [3]): 94.9% | Activity (A-375 [4]): 0.75% | Activity (A-375 [5]): Active | Activity (A-375 [6]): Active | Activity (A-375 [7]): inactive | Activity (A-375 [8]): inactive | TGI (A-375 [9]): Active | Activity [10]: Non-Toxic | inhibition [11]: Active | inhibition [12]: Active | inhibition [13]: inactive | inhibition [14]: inactive | Activity (M14 [15]): Active | Activity (M14 [16]): Active | Activity (M14 [17]): inactive | Activity (M14 [18]): inactive | Activity (M14 [19]): 0.27% | Activity (M14 [20]): 5.17% | Activity (M14 [21]): 89.8% | Activity (M14 [22]): 4.8% | Activity (M14 [23]): 0.76% | Activity (M14 [24]): 3.59% | Activity (M14 [25]): 94.9% | Activity (M14 [26]): 0.75%
